{"source": "ChEMBL document CHEMBL3576847", "about": "“Discovery of 1-(3,3-dimethylbutyl)-3-(2-fluoro-4-methyl-5-(7-methyl-2-(methylamino)pyrido[2,3-d]pyrimidin-6-yl)phenyl)urea (LY3009120) as a pan-RAF inhibitor with minimal paradoxical activation and activity against BRAF or RAS mutant tumor cells” (J Med Chem, 2015)", "key": {"[1]": {"biological_target": "Dual specificity mitogen-activated protein kinase kinase; MEK1/2 (Homo sapiens, UniProt P36507+Q02750)", "experiment": "Inhibition of MEK (unknown origin)"}, "[2]": {"biological_target": "Mitogen-activated protein kinase kinase kinase 1 (Homo sapiens, UniProt Q13233)", "sequence (Q13233 whole entry)": "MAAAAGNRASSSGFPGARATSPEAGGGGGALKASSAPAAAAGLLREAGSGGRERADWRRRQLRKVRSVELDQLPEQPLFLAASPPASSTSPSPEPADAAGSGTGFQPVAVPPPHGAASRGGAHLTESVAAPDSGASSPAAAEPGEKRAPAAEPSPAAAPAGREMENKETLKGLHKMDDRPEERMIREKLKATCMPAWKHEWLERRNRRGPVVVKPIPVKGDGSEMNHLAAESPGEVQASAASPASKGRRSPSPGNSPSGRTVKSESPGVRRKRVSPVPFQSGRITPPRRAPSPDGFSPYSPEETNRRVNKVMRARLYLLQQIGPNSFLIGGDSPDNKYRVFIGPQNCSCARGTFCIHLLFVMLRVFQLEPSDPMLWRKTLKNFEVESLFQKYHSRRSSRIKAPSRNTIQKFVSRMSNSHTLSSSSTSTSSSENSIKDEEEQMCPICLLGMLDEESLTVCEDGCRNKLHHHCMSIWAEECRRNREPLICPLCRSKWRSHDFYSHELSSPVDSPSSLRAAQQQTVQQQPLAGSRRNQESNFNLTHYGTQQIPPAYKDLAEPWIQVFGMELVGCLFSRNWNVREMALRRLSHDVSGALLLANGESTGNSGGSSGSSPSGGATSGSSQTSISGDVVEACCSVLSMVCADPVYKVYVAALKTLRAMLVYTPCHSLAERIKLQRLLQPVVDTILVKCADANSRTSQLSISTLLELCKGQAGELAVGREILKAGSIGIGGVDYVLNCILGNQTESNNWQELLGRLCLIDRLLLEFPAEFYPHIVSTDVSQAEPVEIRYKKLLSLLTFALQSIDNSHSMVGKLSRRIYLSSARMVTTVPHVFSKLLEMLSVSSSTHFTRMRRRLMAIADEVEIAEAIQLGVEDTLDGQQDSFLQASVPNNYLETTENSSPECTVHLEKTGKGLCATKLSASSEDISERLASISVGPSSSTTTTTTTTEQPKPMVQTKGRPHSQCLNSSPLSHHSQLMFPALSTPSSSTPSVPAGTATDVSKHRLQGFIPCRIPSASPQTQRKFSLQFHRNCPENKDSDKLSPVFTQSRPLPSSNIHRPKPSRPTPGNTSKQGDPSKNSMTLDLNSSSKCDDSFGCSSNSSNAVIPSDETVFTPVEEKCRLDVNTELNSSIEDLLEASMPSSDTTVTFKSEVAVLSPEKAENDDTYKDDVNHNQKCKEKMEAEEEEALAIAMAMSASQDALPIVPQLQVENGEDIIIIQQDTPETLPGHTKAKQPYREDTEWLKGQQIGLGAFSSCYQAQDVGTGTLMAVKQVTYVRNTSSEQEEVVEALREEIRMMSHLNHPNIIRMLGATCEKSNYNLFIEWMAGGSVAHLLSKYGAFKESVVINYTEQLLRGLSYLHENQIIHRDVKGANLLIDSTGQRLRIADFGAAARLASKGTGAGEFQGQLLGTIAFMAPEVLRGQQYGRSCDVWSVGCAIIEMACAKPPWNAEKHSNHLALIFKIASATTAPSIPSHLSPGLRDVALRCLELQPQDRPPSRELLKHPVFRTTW", "experiment": "Competitive binding affinity to MAP3K1 in human A375 cells after 15 mins in presence of ATP analogue", "type": "cell-based, A-375", "procedure,_shortened": "(§1)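 A375 whole-cell lysate incubated with compound for 15 min. Binding to over 170 kinases was measured by direct competition with an ATP analog (KiNativ platform). IC50 reported in nM.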"}, "[3]": {"biological_target": "Interleukin-1 receptor-associated kinase 1 (Homo sapiens, UniProt P51617)", "sequence (P51617 whole entry)": "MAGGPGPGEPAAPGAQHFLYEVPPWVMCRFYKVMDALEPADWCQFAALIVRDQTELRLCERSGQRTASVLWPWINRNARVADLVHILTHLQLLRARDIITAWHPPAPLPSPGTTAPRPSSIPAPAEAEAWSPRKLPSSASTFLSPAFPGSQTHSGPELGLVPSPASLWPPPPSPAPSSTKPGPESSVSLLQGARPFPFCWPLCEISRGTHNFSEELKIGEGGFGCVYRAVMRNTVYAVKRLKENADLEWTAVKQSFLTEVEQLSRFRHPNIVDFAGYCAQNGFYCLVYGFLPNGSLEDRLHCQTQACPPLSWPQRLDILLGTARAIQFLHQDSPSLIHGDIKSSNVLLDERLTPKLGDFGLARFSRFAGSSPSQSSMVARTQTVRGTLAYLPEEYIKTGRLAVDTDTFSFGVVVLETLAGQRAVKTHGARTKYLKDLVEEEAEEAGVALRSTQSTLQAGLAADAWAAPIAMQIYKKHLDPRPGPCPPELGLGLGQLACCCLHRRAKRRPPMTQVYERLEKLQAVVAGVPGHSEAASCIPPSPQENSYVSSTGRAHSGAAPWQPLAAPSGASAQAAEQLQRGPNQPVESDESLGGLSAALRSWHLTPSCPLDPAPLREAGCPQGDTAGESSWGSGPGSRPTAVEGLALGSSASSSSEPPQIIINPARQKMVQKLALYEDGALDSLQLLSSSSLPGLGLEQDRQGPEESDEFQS", "experiment": "Competitive binding affinity to IRAK1 in human A375 cells after 15 mins in presence of ATP analogue", "type": "cell-based, A-375"}, "eIF-2-alpha kinase GCN2": {"biological_target": "eIF-2-alpha kinase GCN2 (Homo sapiens, UniProt Q9P2K8)", "sequence (Q9P2K8 whole entry)": "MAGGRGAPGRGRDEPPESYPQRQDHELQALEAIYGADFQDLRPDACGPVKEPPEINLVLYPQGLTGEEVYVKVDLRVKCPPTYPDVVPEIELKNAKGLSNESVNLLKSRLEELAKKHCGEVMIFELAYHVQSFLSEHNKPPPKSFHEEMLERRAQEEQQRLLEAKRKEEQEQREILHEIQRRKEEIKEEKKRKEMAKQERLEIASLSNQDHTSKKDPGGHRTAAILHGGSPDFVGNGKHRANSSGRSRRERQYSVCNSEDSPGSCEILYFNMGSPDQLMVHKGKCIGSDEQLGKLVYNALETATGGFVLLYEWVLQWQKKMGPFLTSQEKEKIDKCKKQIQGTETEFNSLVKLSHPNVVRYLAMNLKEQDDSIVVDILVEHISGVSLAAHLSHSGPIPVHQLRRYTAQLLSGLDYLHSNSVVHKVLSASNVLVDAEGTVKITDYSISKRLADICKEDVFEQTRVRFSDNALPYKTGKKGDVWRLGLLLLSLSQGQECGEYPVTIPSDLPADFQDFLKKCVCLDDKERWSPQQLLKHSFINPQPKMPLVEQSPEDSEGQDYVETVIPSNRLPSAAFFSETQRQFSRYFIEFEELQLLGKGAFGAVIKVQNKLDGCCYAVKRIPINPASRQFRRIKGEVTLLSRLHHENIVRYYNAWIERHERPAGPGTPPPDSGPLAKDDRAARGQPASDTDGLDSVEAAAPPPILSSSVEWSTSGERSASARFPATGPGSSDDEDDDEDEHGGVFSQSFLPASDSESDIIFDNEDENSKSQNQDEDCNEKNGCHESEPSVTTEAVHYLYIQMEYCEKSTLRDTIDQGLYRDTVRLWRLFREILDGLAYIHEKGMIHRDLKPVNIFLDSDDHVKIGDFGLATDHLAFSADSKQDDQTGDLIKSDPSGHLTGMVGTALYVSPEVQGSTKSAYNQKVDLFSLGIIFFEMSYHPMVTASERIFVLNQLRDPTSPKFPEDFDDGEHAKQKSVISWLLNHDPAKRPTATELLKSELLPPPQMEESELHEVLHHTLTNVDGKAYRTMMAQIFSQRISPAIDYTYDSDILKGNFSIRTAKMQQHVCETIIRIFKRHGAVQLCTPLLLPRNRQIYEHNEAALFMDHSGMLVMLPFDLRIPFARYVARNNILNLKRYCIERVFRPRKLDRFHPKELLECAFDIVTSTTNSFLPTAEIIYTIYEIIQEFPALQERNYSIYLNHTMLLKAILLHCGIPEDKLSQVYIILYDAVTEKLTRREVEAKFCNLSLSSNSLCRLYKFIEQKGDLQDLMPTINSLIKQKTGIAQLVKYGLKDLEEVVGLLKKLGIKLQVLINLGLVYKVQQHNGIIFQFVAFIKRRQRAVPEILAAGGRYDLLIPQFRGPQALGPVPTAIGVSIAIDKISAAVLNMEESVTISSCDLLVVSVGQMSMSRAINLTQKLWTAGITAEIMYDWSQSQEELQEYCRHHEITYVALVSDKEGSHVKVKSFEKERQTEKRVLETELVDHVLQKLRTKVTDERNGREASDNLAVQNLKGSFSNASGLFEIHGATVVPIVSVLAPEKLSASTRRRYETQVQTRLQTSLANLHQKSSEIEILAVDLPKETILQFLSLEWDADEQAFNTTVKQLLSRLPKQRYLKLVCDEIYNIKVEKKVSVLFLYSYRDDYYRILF", "experiment": "Competitive binding affinity to GCN2 in human A375 cells after 15 mins in presence of ATP analogue", "type": "cell-based, A-375", "procedure,_shortened": "as §1"}, "[4]": {"experiment": "Oral bioavailability in Sprague-Dawley rat at 10 mg/kg administered as suspension in 20% cyclodextrin", "type": "ADME, organism-based", "conditions": "in vivo"}, "[5]": {"experiment": "AUC (0 to 24 hrs) in dog at 10 mg/kg, po administered as API capsule", "type": "ADME, organism-based, Canis lupus familiaris", "design": "time < 24 hr, dose 10 mg/kg, route oral", "conditions": "in vivo"}, "[6]": {"experiment": "AUC (0 to 24 hrs) in dog at 10 mg/kg, po administered as solid suspension", "type": "ADME, organism-based, Canis lupus familiaris", "design": "time < 24 hr, dose 10 mg/kg, route oral", "conditions": "in vivo"}, "[7]": {"experiment": "Cmax in dog at 10 mg/kg, po administered as solid suspension", "type": "ADME, organism-based, Canis lupus familiaris", "design": "dose 10 mg/kg, route oral", "conditions": "in vivo"}, "[8]": {"experiment": "Cmax in monkey at 10 mg/kg, po administered as suspension in 20% cyclodextrin", "type": "ADME, organism-based, Macaca mulatta", "design": "dose 10 mg/kg, route oral", "conditions": "rhesus monkey, in vivo", "procedure,_shortened": "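Male, fasted monkeys given a 10 mg/kg oral formulation as part of an iv/po PK study. Plasma exposure and half-life were derived.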"}, "[9]": {"experiment": "Volume of distribution in Sprague-Dawley rat at 1 mg/kg, iv administered as suspension in 20% cyclodextrin", "type": "ADME, organism-based", "conditions": "in vivo"}, "[10]": {"experiment": "Half life in dog at 1 mg/kg, iv administered as 20% cyclodextrin solution", "type": "ADME, organism-based, Canis lupus familiaris", "conditions": "in vivo", "procedure,_shortened": "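Single 1 mg/kg iv dose given as a 20% cyclodextrin solution to rat, dog (male, fasted, crossover, n = 4) or monkey (male, fasted). Clearance, volume of distribution and half-life were calculated. Clearance is also expressed relative to species hepatic blood flow (Qh).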"}, "Canis familiaris": {"test_system": "Canis familiaris", "experiment": "Clearance in dog at 1 mg/kg, iv administered as suspension in 20% cyclodextrin relative to hepatic blood flow", "type": "ADME, organism-based, Canis lupus familiaris", "conditions": "in vivo"}, "[11]": {"experiment": "Dissociation constant, pKa of the compound", "type": "physicochemical"}, "[12]": {"experiment": "Solubility of the compound in simulated fasted gastric fluid", "type": "ADME"}, "[13]": {"experiment": "Solubility of the compound in water", "type": "physicochemical"}, "[14]": {"experiment": "Paradoxical activation of RAS/RAF/MEK signaling pathway in human HCT116 cells expressing wild type BRAF assessed as ERK phosphorylation at <100 nM", "type": "cell-based", "conditions": "HCT-116"}}, "note": "Active and inactive are the calls of the source. The calls are words filed in the database; no cut-off is given here.", "data": [{"smiles": "CNc1ncc2cc(-c3cc(NC(=O)NCCC(C)(C)C)c(F)cc3C)c(C)nc2n1", "note": "[LY-3009120]", "values": [{"measurement": "IC50", "setting": "[1]", "value": "> 20", "unit": "µM"}, {"measurement": "IC50", "setting": "[2]", "value": 0.098, "unit": "µM"}, {"measurement": "IC50", "setting": "[3]", "value": 0.39, "unit": "µM"}, {"measurement": "IC50", "setting": "eIF-2-alpha kinase GCN2", "value": 0.45, "unit": "µM"}, {"measurement": "bioavailability", "setting": "[4]", "value": 31.7, "unit": "%"}, {"measurement": "AUC(0-t) at 24 h", "setting": "[5]", "value": 0.0205, "unit": "µg·h/mL"}, {"measurement": "AUC(0-t) at 24 h", "setting": "[6]", "value": 2.09, "unit": "µg·h/mL"}, {"measurement": "Cmax", "setting": "[7]", "value": 0.511, "unit": "µg/mL"}, {"measurement": "Cmax", "setting": "[8]", "value": 0.492, "unit": "µg/mL"}, {"measurement": "Vd", "setting": "[9]", "value": 1.08, "unit": "L/kg"}, {"measurement": "half-life", "setting": "[10]", "value": 1.8, "unit": "h"}, {"measurement": "CL", "setting": "Canis familiaris", "value": 30, "unit": "%"}, {"measurement": "pKa", "setting": "[11]", "value": 4.52}, {"measurement": "solubility", "setting": "[12]", "value": 2, "unit": "µg/mL"}, {"measurement": "solubility", "setting": "[13]", "value": "< 1", "unit": "µg/mL"}, {"measurement": "Activity", "setting": "[14]", "value": "Active"}]}]}
